Assays:
Format in all cases: functional
Hepatitis B virus [1] = assay: Antiviral activity against Hepatitis B virus infected in human HepG2.2.15 cells assessed as inhibition of HBeAg secretion at 37.5 uM after 3 days by ELISA; conditions: HepG2 2.2.15, 72 h
Procedure, shortened: (§1)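 HepG2.2.15 cells (MEM, 10% FBS, 380 µg/ml G418) seeded at 1×10^5 cells/ml, held 24 h at 37 °C, then treated with various drug concentrations; medium with drug renewed every 3 d for up to 9 d. Culture medium sampled on days 3, 6 and 9, stored at -20 °C, and assayed for secreted antigen. Lamivudine as positive control; IC50 = 50% inhibition of secretion; means of at least two experiments.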

Hepatitis B virus [2] = assay: Antiviral activity against Hepatitis B virus infected in human HepG2.2.15 cells assessed as inhibition of HBeAg secretion at 37.5 uM after 9 days by ELISA; conditions: HepG2 2.2.15, 216 h; procedure, shortened: as §1
[3] = Selectivity index, ratio of CC50 for human HepG2.2.15 cells to IC50 for Hepatitis B virus infected in human HepG2.2.15 cells assessed as inhibition of HBV DNA replication
[4] = Selectivity index, ratio of CC50 for human HepG2.2.15 cells to IC50 for Hepatitis B virus infected in human HepG2.2.15 cells assessed as inhibition of HBeAg secretion
Procedure, shortened: (§2)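 Selectivity index computed as CC50/IC50, with CC50 from cell death of HepG2.2.15 cells after 9 days of treatment (OD 450 nm) and IC50 from 50% inhibition of HBeAg or HBsAg secretion in the same cells; medium with drug renewed every 3 d.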

Hepatitis B virus [5] = assay: Antiviral activity against Hepatitis B virus infected in human HepG2.2.15 cells assessed as inhibition of HBsAg secretion at 37.5 uM after 3 days by ELISA; conditions: HepG2 2.2.15, 72 h; procedure, shortened: as §1
Hepatitis B virus [6] = assay: Antiviral activity against Hepatitis B virus infected in human HepG2.2.15 cells assessed as inhibition of HBV DNA copies per uL at 300 uM after 3 days by real-time fluorescence quantitative PCR analysis; conditions: HepG2 2.2.15, 72 h
Hepatitis B virus [7] = assay: Antiviral activity against Hepatitis B virus infected in human HepG2.2.15 cells assessed as inhibition of HBV DNA copies per uL at 150 uM after 9 days by real-time fluorescence quantitative PCR analysis; conditions: HepG2 2.2.15, 216 h
Hepatitis B virus [8] = assay: Antiviral activity against Hepatitis B virus infected in human HepG2.2.15 cells assessed as inhibition of HBV DNA copies per uL at 300 uM after 9 days by real-time fluorescence quantitative PCR analysis; conditions: HepG2 2.2.15, 216 h
Hepatitis B virus [9] = assay: Antiviral activity against Hepatitis B virus infected in human HepG2.2.15 cells assessed as inhibition of HBeAg secretion at 300 uM after 3 days by ELISA; conditions: HepG2 2.2.15, 72 h; procedure, shortened: as §1
Hepatitis B virus [10] = assay: Antiviral activity against Hepatitis B virus infected in human HepG2.2.15 cells assessed as inhibition of HBV DNA copies per uL at 75 uM after 3 days by real-time fluorescence quantitative PCR analysis; conditions: HepG2 2.2.15, 72 h
[11] = Selectivity index, ratio of CC50 for human HepG2.2.15 cells to IC50 for Hepatitis B virus infected in human HepG2.2.15 cells assessed as inhibition of HBsAg secretion; procedure, shortened: as §2
Hepatitis B virus [12] = assay: Antiviral activity against Hepatitis B virus infected in human HepG2.2.15 cells assessed as inhibition of HBsAg secretion at 150 uM after 3 days by ELISA; conditions: HepG2 2.2.15, 72 h; procedure, shortened: as §1
Hepatitis B virus [13] = assay: Antiviral activity against Hepatitis B virus infected in human HepG2.2.15 cells assessed as cell survival at 75 uM after 9 days (reference value: 100%); conditions: HepG2 2.2.15, 216 h
Procedure, shortened: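 HepG2.2.15 cells (MEM, 10% FBS, 380 µg/ml G418, 37 °C, 5% CO2) seeded at 1×10^5 cells/ml, cultured 24 h, then exposed to various drug concentrations; drug-containing medium renewed every 3 d. OD read at 450 nm after 9 days; percent cell death calculated; CC50 = concentration killing 50% of cells. Means of at least two experiments.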

Hepatitis B virus [14] = assay: Antiviral activity against Hepatitis B virus infected in human HepG2.2.15 cells assessed as inhibition of HBsAg secretion at 150 uM after 9 days by ELISA; conditions: HepG2 2.2.15, 216 h; procedure, shortened: as §1
Hepatitis B virus [15] = assay: Antiviral activity against Hepatitis B virus infected in human HepG2.2.15 cells assessed as inhibition of HBV DNA copies per uL at 300 uM after 6 days by real-time fluorescence quantitative PCR analysis; conditions: HepG2 2.2.15, 144 h
Hepatitis B virus [16] = assay: Antiviral activity against Hepatitis B virus infected in human HepG2.2.15 cells assessed as inhibition of HBeAg secretion at 75 uM after 6 days by ELISA; conditions: HepG2 2.2.15, 144 h; procedure, shortened: as §1

Structure (SMILES)	inhibition at 37.5 µM (Hepatitis B virus [1])	inhibition at 37.5 µM (Hepatitis B virus [2])	Ratio CC50/IC50 [3]	Ratio CC50/IC50 [4]	inhibition at 37.5 µM (Hepatitis B virus [5])	inhibition at 300 µM (Hepatitis B virus [6])	inhibition at 150 µM (Hepatitis B virus [7])	inhibition at 300 µM (Hepatitis B virus [8])	inhibition at 300 µM (Hepatitis B virus [9])	inhibition at 75 µM (Hepatitis B virus [10])	Ratio CC50/IC50 [11]	inhibition at 150 µM (Hepatitis B virus [12])	viability at 75 µM (Hepatitis B virus [13])	inhibition at 150 µM (Hepatitis B virus [14])	inhibition at 300 µM (Hepatitis B virus [15])	inhibition at 75 µM (Hepatitis B virus [16])
O=C(/C=C/c1ccc2c(c1)OCO2)O/N=C/c1ccccn1	31.7%	82.5%	10.8	40.82	36.4%	62.8%	72.2%	85.8%	63.5%	36.9%	17.85	63.8%	72.9%	86.9%	68.8%	74.8%
COc1cc(/C=C/C(=O)O/N=C/c2ccccn2)cc2c1OCO2	17.8%	30%	6.78	8.85	17.2%	41.1%	54.5%	67.5%	54.2%	28.6%	10.27	41.2%	94.2%	70%	52.9%	42.3%
COc1cc(/C=C/C(=O)O/N=C/c2ccco2)cc2c1OCO2	24.9%	31%	5.87	10.89	22.3%	46.5%	52%	61.5%	59.8%	29.4%	12.9	56.3%	95.4%	67.3%	57.4%	37.8%
Nc1ccn([C@@H]2CS[C@H](CO)O2)c(=O)n1 [LAMIVUDINE]	10.1%	18.4%	82.84	2.13	11.6%	59.5%	81.6%	86.4%	30.9%	46%	2.42	28.6%	95.9%	55.9%	71.6%	22.1%

From ChEMBL document CHEMBL3576819, “Design, synthesis, biological evaluation and molecular docking studies of phenylpropanoid derivatives as potent anti-hepatitis B virus agents” (Eur J Med Chem, 2015)
